In ChEMBL document CHEMBL2311435, “Development of 18F-labeled picolinamide probes for PET imaging of malignant melanoma” (J Med Chem, 2013):

System: Mus musculus
Test: Biodistribution in tumor of C57BL/6 mouse xenografted with mouse B16F10 cells at 3.7 MBq, iv after 2 hrs by gamma-scintillation counting analysis
Format: ADME, organism-based, Neoplasm, B16-F10
Settings: in vivo
Outline: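 1.0 × 10^6 B16F10 cells in PBS injected subcutaneously into the right shoulder of C57BL/6 mice, grown to 0.5 cm (~10 day). Tail-vein injection of about 3.7 MBq (100 μCi) 18F probe in PBS (0.1 M, pH 7.4). Killed at 1.0 or 2.0 h p.i. (n = 4 per group). Tissues excised, weighed and gamma-counted; uptake expressed as %ID/g, mean ± SD.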

Drug uptake: 5.94 % ID/g
SMILES: CCN(CC)CCNC(=O)c1ccc([18F])cc1
